{"source": "ChEMBL document CHEMBL1944548", "about": "“Discovery of kinase spectrum selective macrocycle (16E)-14-methyl-20-oxa-5,7,14,26-tetraazatetracyclo[19.3.1.1(2,6).1(8,12)]heptacosa-1(25),2(26),3,5,8(27),9,11,16,21,23-decaene (SB1317/TG02), a potent inhibitor of cyclin dependent kinases (CDKs), Janus kinase 2 (JAK2), and fms-like tyrosine …” (J Med Chem, 2012)", "key": {"[1]": {"target": "Cyclin-dependent kinase 2 (Homo sapiens) (UniProt P24941)", "experiment": "Inhibition of CDK2 in human HCT116 cells assessed as Rb phosphorylation at 200 nM after 24 hrs by Western blot analysis", "type": "cell-based", "conditions": "HCT-116", "procedure,_shortened": "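HCT-116 cells (2 × 10^5 in McCoy's medium with 2 mM L-glutamine and 10% FBS) seeded 16−24 h before dosing. Each dish exposed to one compound concentration or DMSO for 24 h. Lysis in modified RIPA buffer; protein by Bradford. 30 μg lysate run on 10% SDS−PAGE, blotted to PVDF, probed for phospho-Rb and β-actin. ECL detection.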"}, "DU-145": {"test_system": "DU-145", "experiment": "Antiproliferative activity against human DU145 cells after 48 hrs", "type": "functional, cell-based", "conditions": "DU-145, 48 h"}, "[2]": {"target": "T1, Receptor-type tyrosine-protein kinase FLT3 (Homo sapiens, UniProt P36888)", "T1 sequence (P36888 whole entry)": "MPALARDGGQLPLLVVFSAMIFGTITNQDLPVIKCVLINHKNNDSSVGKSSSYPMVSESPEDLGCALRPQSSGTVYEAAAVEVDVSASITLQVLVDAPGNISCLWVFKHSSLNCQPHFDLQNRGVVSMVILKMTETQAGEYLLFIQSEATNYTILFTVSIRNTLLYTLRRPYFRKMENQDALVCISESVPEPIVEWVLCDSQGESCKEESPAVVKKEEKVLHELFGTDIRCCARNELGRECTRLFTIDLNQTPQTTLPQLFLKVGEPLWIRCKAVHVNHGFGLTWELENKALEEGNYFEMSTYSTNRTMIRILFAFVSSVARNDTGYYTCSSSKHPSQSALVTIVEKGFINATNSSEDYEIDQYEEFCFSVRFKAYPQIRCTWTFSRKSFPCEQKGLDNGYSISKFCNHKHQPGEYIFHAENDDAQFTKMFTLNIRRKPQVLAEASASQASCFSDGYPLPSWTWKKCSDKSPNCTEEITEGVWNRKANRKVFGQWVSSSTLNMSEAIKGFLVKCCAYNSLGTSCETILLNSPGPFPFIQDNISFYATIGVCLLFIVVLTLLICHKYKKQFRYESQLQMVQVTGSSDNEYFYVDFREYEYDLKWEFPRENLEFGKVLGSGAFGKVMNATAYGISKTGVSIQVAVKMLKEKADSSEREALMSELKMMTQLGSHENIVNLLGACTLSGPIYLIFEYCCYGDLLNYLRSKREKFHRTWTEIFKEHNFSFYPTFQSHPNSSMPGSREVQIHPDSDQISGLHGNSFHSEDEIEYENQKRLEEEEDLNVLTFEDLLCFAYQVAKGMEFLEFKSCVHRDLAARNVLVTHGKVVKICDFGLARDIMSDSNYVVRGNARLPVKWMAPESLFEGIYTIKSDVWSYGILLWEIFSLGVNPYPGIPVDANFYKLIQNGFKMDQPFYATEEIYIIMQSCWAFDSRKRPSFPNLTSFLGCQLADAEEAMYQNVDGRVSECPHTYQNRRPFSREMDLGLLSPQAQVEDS", "experiment": "Inhibition of recombinant Flt3 using poly(Glu,Tyr) as substrate after 2 hrs by luminescence assay"}, "[3]": {"experiment": "Half life in rat liver microsomes at 5 uM by LC-MS/MS analysis", "type": "ADME, Microsome", "procedure,_shortened": "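5 μM with mouse, rat, dog or human liver microsomes (~0.87 mg/mL), 50 mM potassium phosphate pH 7.4, NADPH regeneration system, 37 °C.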"}, "Cytochrome P450 2D6": {"target": "Cytochrome P450 2D6 (Homo sapiens, UniProt P10635)", "sequence (P10635 whole entry)": "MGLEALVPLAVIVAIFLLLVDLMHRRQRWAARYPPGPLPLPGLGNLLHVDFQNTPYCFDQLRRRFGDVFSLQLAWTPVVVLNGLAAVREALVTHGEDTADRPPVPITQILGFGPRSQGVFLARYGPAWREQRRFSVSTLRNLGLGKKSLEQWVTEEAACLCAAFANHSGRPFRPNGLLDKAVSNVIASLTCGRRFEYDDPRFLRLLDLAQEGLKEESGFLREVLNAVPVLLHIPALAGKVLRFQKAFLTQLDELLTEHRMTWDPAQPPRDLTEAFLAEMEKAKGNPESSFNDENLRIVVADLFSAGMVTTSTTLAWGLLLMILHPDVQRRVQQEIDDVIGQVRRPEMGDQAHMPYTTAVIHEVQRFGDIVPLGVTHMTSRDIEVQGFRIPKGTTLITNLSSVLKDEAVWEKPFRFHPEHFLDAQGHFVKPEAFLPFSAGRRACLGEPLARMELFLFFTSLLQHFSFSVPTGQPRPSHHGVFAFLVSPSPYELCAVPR", "experiment": "Inhibition of CYP2D6 in human liver microsomes using dextromethorphan as substrate after 30 mins by LC-MS/MS analysis", "type": "ADME, Microsome", "procedure,_shortened": "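Human liver microsomes with 1 mM NADPH at 37 °C. Test concentrations 0.05, 0.25, 0.5, 2.5, 5 and 25 μM; final DMSO 0.35%. CYP1A: 0.25 mg/mL microsomes, ethoxyresorufin 0.5 μM, 5 min. CYP2D6: 0.5 mg/mL microsomes, dextromethorphan 5 μM, 30 min. IC50 from the fall in metabolite formation versus vehicle control. Selective inhibitors served as positive controls.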"}, "[4]": {"experiment": "Apparent permeability of the compound from apical to basolateral side in human Caco2 cells at 5 uM after 21 to 28 days by LC/MS analysis", "type": "ADME, cell-based", "conditions": "Caco-2", "procedure,_shortened": "(§1)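 5 μM in HBSS (DMSO <1%) dosed apical or basolateral on 21−28-day confluent Caco-2 monolayers, both sides pH 7.4. Sampled at 2 h, quantified by LC/MS with four-point calibration. Monolayer integrity checked by pre-experiment TEER (450−650 Ωcm2) and Lucifer yellow; efflux ratio = Papp B→A / Papp A→B.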"}, "HCT-116 [5]": {"test_system": "HCT-116", "experiment": "Antitumor activity against human HCT116 cells xenografted in BALB/c nude mouse assessed as tumor growth inhibition at 50 mg/kg, po qd administered thrice in a week for 15 days", "type": "functional, organism-based", "parameters": "dose 50 mg/kg", "procedure,_shortened": "(§2)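 Female BALB/c nude mice implanted sc with 5 × 10^6 HCT-116 cells; treatment began day 8 after inoculation when tumors were 75–144 mm3 (group mean 105 mm3), 9–10 mice/group. Oral gavage at 50 or 75 mg/kg, Mon/Wed/Fri, in 0.5% methylcellulose/0.1% Tween 80, to day 15. Volume (w2l)/2 measured twice weekly. %TGI from day-15 median volumes vs vehicle.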"}, "HCT-116 [6]": {"test_system": "HCT-116", "experiment": "Antitumor activity against human HCT116 cells xenografted in po dosed BALB/c nude mouse assessed as tumor growth inhibition", "type": "functional, organism-based", "procedure,_shortened": "as §2"}, "[7]": {"experiment": "Plasma protein binding in mouse at 1000 ng/ml after 4 hrs by equilibrium dialysis method", "type": "ADME, cell-free", "conditions": "read-out: PPB (converted)", "procedure,_shortened": "(§3)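 Equilibrium dialysis of plasma (mouse, dog, human) spiked to 1000 ng/mL against PBS, 4 h at 37 °C. Buffer side extracted in triplicate with MTBE, dried, reconstituted in methanol/water 60:40, measured by LC−MS/MS.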"}, "[8]": {"experiment": "Plasma protein binding in human at 1000 ng/ml after 4 hrs by equilibrium dialysis method", "type": "ADME, cell-free", "conditions": "read-out: PPB", "procedure,_shortened": "as §3"}, "[9]": {"experiment": "Apparent permeability of the compound from basolateral to apical side in human Caco2 cells at 5 uM after 21 to 28 days by LC/MS analysis", "type": "ADME, cell-based", "conditions": "Caco-2", "procedure,_shortened": "as §1"}, "Ramos": {"test_system": "Ramos", "experiment": "Antiproliferative activity against human Ramos cells after 48 hrs", "type": "functional, cell-based"}}, "note": "Activity calls are given as the source filed them. The calls are words filed in the database; no cut-off is given here.", "data": [{"smiles": "CN1C/C=C/CCOc2cccc(c2)-c2ccnc(n2)Nc2cccc(c2)C1", "note": "[ZOTIRACICLIB]", "values": [{"measurement": "inhibition", "setting": "[1]", "value": "Active"}, {"measurement": "IC50", "setting": "DU-145", "value": 140, "unit": "nM"}, {"measurement": "IC50", "setting": "[2]", "value": 56, "unit": "nM"}, {"measurement": "half-life at 5 µM", "setting": "[3]", "value": 11, "unit": "min"}, {"measurement": "IC50", "setting": "Cytochrome P450 2D6", "value": 950, "unit": "nM"}, {"measurement": "Papp A→B at 5 µM", "setting": "[4]", "value": 28, "unit": "×10⁻⁶ cm/s"}, {"measurement": "growth inhibition (GI)", "setting": "HCT-116 [5]", "value": "Active"}, {"measurement": "growth inhibition (GI)", "setting": "HCT-116 [6]", "value": "Dose-dependent effect"}, {"measurement": "fraction unbound at 4 h, 1000 ng/ml", "setting": "[7]", "value": 0.006}, {"measurement": "fraction unbound at 4 h, 1000 ng/ml", "setting": "[8]", "value": 0.001}, {"measurement": "Papp B→A at 5 µM", "setting": "[9]", "value": 27.4, "unit": "×10⁻⁶ cm/s"}, {"measurement": "IC50", "setting": "Ramos", "value": 33, "unit": "nM"}]}]}
